# Measurements reported in ChEMBL document CHEMBL2202986, “Guaianolide sesquiterpene lactones, a source to discover agents that selectively inhibit acute myelogenous leukemia stem and progenitor cells” (J Med Chem, 2012).
# Activity calls are given as the source filed them.
# Key:
# HL-60 = test: Cytotoxicity against human HL60 cells after 18 hrs by annexin-V labeling-based flow cytometry; format: functional, cell-based; details: HL-60, 18 h
# [1] = Cytotoxicity against human HL60/A cells after 18 hrs by annexin-V labeling-based flow cytometry; format: functional, cell-based
# [2] = Cytotoxicity against human leukemia stem/progenitor cells assessed as viable CD34+ cells at 10 uM after 18 hrs by annexin-V labeling-based flow cytometry; format: functional, CD34+ cell
# [3] = Cytotoxicity against human leukemia stem/progenitor cells assessed as cell viability at 5 uM after 18 hrs by annexin-V labeling-based flow cytometry; format: functional; details: in the assay text read “leukemia cells” for “leukemia stem/progenitor cells”, read-out: Activity
# Method in brief: (§1)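 Primary leukemia cells from AML patient blood were treated for 18 h in serum-free IMDM, then stained with CD34-APC and CD38-PECy7 for 30 min. After washing in cold PBS, cells were labelled with Annexin-V–FITC/PI for 15 min at room temperature and read by flow cytometry. Viability of total and CD34⁺ cells was normalized to untreated controls (mean, SD).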
# [4] = Cytotoxicity against human leukemia stem/progenitor cells assessed as viable CD34+ cells at 5 uM after 18 hrs by annexin-V labeling-based flow cytometry; format: functional, CD34+ cell; method in brief: as §1
# [5] = Cytotoxicity against human leukemia cells assessed as cell viability at 10 uM after 18 hrs by annexin-V labeling-based flow cytometry
# [6] = Drug degradation at pH 7.4 assessed as release of PTL after 3 hrs; format: physicochemical; details: buffer, pH 7.4, 3 h
# [7] = Induction of apoptosis in CD34+ leukemia stem/progenitor cells assessed as necrotic cells at 10 uM using annexin V/propidium iodide by flow cytometry; format: functional, Homo sapiens
# Method in brief: (§2)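 Primary AML patient cells were exposed to 10 μM compound for 18 h in IMDM, then stained with CD34-APC/CD38-PECy7. Annexin-V–FITC/PI was added and incubated for 15 min at room temperature before flow cytometry. Quadrants were defined as Q1 necrotic, Q2 late apoptotic, Q3 early apoptotic and Q4 viable.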
# [8] = Reduction in colony forming units of leukemia stem/progenitor cells at 5 uM after 15 to 20 days; format: functional, Homo sapiens
# Method in brief: (§3)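 Mononuclear cells from AML patient […] were exposed to drug for 18 h in serum-free IMDM, then plated in triplicate in M3434 methylcellulose. Total colonies (CFC-Mix, CFC-GM, CFC-G, CFC-M, BFU-E) were scored by morphology after 15−20 days.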
# [9] = Reduction in colony forming units of leukemia stem/progenitor cells at 10 uM after 15 to 20 days; format: functional, Homo sapiens; method in brief: as §3
# [10] = Cytotoxicity against human CD34+ hematopioetic stem cells at 5 uM by immunostaining method; format: cell-based
# Method in brief: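 Mononuclear cells were Ficoll-isolated from umbilical cord blood of a normal donor, cryopreserved, then rested in serum-free IMDM for 1 h. Cells were treated for 18 h in IMDM, stained with CD34-APC for 30 min, and labelled with Annexin-V–FITC/PI for 15 min at room temperature. Read by flow cytometry, normalized to vehicle, done in triplicate.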
# [11] = Cytotoxicity against human leukemia stem/progenitor cells assessed as viable CD34+CD38- cells at 10 uM after 18 hrs by annexin-V labeling-based flow cytometry relative to control; format: functional
# [12] = Induction of apoptosis in CD34+ leukemia stem/progenitor cells assessed as late apoptotic cells at 10 uM using annexin V/propidium iodide by flow cytometry; format: functional, Homo sapiens; method in brief: as §2
# [13] = Induction of apoptosis in CD34+ leukemia stem/progenitor cells assessed as early apoptotic cells at 10 uM using annexin V/propidium iodide by flow cytometry; format: functional, Homo sapiens; method in brief: as §2
# Homo sapiens = test: Antitumor activity against human leukemia stem/progenitor cells xenografted in NOD/SCID mouse assessed as reduction of CD45+CD33+ cells in spleen compound pretreated for 18 hrs before grafting process measured after 8 weeks; format: functional, tissue-based
# Method in brief: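 Fresh primary AML patient cells were exposed for 18 h to saline or compound. Equal numbers of surviving cells were then injected iv into NOD/SCID mice. After 8 weeks the mice were sacrificed, and the spleen CD33⁺CD45⁺ human cells were quantified by flow cytometry, with each animal analysed individually.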
# [14] = Induction of apoptosis in CD34+ leukemia stem/progenitor cells assessed as viable cells at 10 uM using annexin V/propidium iodide by flow cytometry; format: functional; details: Homo sapiens; read-out: Activity; method in brief: as §2
# [15] = Cytotoxicity against human leukemia stem/progenitor cells assessed as viable CD34+ cells at 10 uM after 18 hrs by annexin-V labeling-based flow cytometry relative to control; format: functional, CD34+ cell
Structure (SMILES),IC50 (HL-60),IC50 [1],Activity [2],viability at 5 µM [3],Activity [4],viability at 10 µM [5],also measured
C[C@@H]1CC[C@H]2[C@@H](C)C(=O)O[C@@H]3O[C@@]4(C)CC[C@@H]1[C@]32OO4 [ARTEMISININ],> 50 µM,> 50 µM,,,,,
CC1=C2CC[C@@](C)(O)[C@@H]2[C@H]2OC(=O)[C@@H](C)[C@@H]2CC1,> 50 µM,> 50 µM,74.4%,85%,83.1%,70.8%,
C=C1CC[C@H]2C(=C)CC[C@H]3C(=C)C(=O)O[C@@H]3[C@@H]12 [DEHYDROCOSTUSLACTONE],5.3 µM,3.7 µM,3.8%,6.1%,2.9%,6.4%,
C/C1=C\CC[C@@]2(C)O[C@@H]2[C@H]2OC(=O)[C@@H](Cn3cc(-c4ccccc4)nn3)[C@@H]2CC1,> 50 µM,> 100 µM,,,,,Drug degradation [6]: Not Active
C=C1C(=O)O[C@@H]2C3O[C@]3(C)CC/C=C(\C)CC[C@@H]12 (stereo partly specified),3.7 µM,4.1 µM,4.7%,18%,13.2%,8.3%,Activity [7]: 0.046%; CFU [8]: 2; CFU [9]: 0; Activity [10]: Non-toxic; fold change (FC) [11]: 2.6; Activity [12]: 27.8%; Activity [13]: 60.3%; Activity (Homo sapiens): Active; viability at 10 µM [14]: 1.73%; fold change (FC) [15]: 3.8
C/C1=C\CC[C@@]2(C)O[C@@H]2[C@H]2OC(=O)[C@@H](Cn3cc(CCCCO)nn3)[C@@H]2CC1,> 50 µM,> 100 µM,,,,,Drug degradation [6]: Not Active
C=C1C(=O)O[C@@H]2[C@H]3C(C)=CC[C@@]34O[C@@]4(C)CC[C@@H]12 [ARGLABIN],,,10.7%,,,20%,fold change (FC) [11]: 1.9; fold change (FC) [15]: 1.8
C=C1CC(=O)OC1=O [ITACONIC ANHYDRIDE],> 50 µM,> 50 µM,,,,,
C/C1=C\CC[C@@]2(C)O[C@@H]2[C@H]2OC(=O)[C@@H](CN=[N+]=[N-])[C@@H]2CC1,4.3 µM,5.9 µM,17.5%,31.5%,28.4%,22.8%,Drug degradation [6]: Active
C=C1C(=O)O[C@H]2[C@H]1CCC(C)=C1CC[C@@](C)(OC)[C@@H]12,9.9 µM,10.2 µM,2.1%,34.1%,25.5%,10.8%,
C=C1C(=O)O[C@@H]2[C@@H]3[C@@H](CC[C@@]3(C)O)[C@](C)(O)CC[C@@H]12,21.9 µM,17.9 µM,84.8%,88.5%,84.9%,89.9%,
